The values below come from BindingDB's records for doi:10.1021/jm100027p (Emory University, 2010).

The target of test [1] is Glutamate receptor ionotropic, NMDA 1/2A (Rattus norvegicus, UniProt Q00959+P35439). Kind of test: Antagonist activity at rat recombinant NR1-NR2A receptor expressed in Xenopus oocytes at holding potential of -40mV by two-electrode voltage-clamp electrophysiology. An outline of the steps:
(§1)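 Oocytes expressing rat NR1-1a with NR2A, NR2B, NR2C or NR2D, clamped at −40 mV in Ba2+/HEPES recording solution pH 7.4, 23°C. Current evoked by 100 μM glutamate plus 30 μM glycine. Final DMSO 0.05-0.5%, 5-7 inhibitor concentrations, ≥4 oocytes each. IC50 from Hill fit of normalized mean composite data. […] Some NR2A oocytes given BAPTA-AM or K-BAPTA.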
Background: In two-electrode clamp one electrode senses voltage and the other passes current.

For another test, the target named is Glutamate receptor 1 (Rattus norvegicus, UniProt P19490). The test can be described thus: Antagonist activity at rat recombinant GLuR1 expressed in Xenopus oocytes assessed as inhibition of glutamate-induced current by two-electrode voltage-clamp electrophysiology. An outline of the steps: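 Two-electrode voltage clamp at −40 mV on Xenopus oocytes expressing rat GluR1, perfused with 90 NaCl, 1.0 KCl, 0.5 BaCl2, 0.005 EDTA, 10 HEPES (mM), pH 7.4, 23°C; activated by 100 μM glutamate. From 20 mM DMSO stocks, 5-7 concentrations, ≥4 oocytes each. Hill fit to mean composite curves normalized to control, minimum usually fixed at 0. Response >75% at 100 μM reported as >300 μM.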

The target in test [2] is Glutamate receptor ionotropic, NMDA 1/2B (Rattus norvegicus, UniProt Q00960+P35439). The test can be described thus: Antagonist activity at rat recombinant NR1-NR2B receptor expressed in Xenopus oocytes at holding potential of -40mV by two-electrode voltage-clamp electrophysiology. In outline:
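Oocytes expressed rat NR1-1a/NR2B and were held at −40 mV, 23°C, pH 7.4 HEPES-buffered saline. Currents were activated by 100 μM glutamate plus 30 μM glycine. 5-7 inhibitor concentrations were tested, ≥4 oocytes each, normalized to control. IC50 came from Hill fits, minimum fixed at 0 unless indicated. Responses >75% of control at 100 μM were reported as >300 μM.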

Test [3] concerns the target Glutamate receptor ionotropic, NMDA 1/2C (Rattus norvegicus, UniProt Q00961+P35439). Kind of test: Antagonist activity at rat recombinant NR1-NR2C receptor expressed in Xenopus oocytes at holding potential of -40mV by two-electrode voltage-clamp electrophysiology. An outline of the steps:
as §1

Glutamate receptor ionotropic, NMDA 1/2A, sequence (Q00959 whole entry, other chains not shown): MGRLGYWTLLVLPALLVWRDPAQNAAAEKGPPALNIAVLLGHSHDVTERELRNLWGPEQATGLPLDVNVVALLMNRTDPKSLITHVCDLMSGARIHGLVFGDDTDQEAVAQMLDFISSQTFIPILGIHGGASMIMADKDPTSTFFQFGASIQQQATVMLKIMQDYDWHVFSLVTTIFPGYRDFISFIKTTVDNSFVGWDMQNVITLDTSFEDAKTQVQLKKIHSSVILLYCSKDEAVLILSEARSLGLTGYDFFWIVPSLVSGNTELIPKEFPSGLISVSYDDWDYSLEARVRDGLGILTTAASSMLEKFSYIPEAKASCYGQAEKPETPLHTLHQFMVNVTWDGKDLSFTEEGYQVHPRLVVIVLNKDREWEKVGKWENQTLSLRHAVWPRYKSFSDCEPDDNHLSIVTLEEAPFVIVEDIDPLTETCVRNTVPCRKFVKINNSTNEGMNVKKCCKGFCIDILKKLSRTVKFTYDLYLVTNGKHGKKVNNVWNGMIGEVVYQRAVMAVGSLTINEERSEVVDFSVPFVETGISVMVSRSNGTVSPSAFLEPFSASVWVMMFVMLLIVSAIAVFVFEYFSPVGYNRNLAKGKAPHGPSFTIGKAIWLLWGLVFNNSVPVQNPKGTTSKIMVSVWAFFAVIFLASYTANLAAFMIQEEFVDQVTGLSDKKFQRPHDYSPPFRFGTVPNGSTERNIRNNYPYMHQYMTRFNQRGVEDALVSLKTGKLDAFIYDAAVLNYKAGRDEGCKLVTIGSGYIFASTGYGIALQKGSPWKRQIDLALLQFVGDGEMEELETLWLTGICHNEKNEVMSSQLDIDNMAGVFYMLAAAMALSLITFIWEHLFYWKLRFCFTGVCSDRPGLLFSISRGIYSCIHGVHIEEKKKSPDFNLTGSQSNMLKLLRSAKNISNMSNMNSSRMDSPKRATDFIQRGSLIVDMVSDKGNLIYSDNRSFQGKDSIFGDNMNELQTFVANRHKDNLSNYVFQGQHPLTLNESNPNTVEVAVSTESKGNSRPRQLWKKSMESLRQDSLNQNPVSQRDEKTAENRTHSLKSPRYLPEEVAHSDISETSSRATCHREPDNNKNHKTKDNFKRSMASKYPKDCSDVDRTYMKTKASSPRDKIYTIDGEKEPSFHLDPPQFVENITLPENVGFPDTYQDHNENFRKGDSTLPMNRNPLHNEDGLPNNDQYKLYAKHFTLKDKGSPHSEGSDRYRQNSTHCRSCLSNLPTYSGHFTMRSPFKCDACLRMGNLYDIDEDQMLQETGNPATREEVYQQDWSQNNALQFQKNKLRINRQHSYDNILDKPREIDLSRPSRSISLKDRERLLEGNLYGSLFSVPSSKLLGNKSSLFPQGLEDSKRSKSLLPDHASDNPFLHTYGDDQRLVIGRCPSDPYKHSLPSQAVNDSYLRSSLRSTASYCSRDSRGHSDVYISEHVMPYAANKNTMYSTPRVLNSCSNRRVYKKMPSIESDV
Glutamate receptor ionotropic, NMDA 1/2B, sequence (Q00960 whole entry, other chains not shown): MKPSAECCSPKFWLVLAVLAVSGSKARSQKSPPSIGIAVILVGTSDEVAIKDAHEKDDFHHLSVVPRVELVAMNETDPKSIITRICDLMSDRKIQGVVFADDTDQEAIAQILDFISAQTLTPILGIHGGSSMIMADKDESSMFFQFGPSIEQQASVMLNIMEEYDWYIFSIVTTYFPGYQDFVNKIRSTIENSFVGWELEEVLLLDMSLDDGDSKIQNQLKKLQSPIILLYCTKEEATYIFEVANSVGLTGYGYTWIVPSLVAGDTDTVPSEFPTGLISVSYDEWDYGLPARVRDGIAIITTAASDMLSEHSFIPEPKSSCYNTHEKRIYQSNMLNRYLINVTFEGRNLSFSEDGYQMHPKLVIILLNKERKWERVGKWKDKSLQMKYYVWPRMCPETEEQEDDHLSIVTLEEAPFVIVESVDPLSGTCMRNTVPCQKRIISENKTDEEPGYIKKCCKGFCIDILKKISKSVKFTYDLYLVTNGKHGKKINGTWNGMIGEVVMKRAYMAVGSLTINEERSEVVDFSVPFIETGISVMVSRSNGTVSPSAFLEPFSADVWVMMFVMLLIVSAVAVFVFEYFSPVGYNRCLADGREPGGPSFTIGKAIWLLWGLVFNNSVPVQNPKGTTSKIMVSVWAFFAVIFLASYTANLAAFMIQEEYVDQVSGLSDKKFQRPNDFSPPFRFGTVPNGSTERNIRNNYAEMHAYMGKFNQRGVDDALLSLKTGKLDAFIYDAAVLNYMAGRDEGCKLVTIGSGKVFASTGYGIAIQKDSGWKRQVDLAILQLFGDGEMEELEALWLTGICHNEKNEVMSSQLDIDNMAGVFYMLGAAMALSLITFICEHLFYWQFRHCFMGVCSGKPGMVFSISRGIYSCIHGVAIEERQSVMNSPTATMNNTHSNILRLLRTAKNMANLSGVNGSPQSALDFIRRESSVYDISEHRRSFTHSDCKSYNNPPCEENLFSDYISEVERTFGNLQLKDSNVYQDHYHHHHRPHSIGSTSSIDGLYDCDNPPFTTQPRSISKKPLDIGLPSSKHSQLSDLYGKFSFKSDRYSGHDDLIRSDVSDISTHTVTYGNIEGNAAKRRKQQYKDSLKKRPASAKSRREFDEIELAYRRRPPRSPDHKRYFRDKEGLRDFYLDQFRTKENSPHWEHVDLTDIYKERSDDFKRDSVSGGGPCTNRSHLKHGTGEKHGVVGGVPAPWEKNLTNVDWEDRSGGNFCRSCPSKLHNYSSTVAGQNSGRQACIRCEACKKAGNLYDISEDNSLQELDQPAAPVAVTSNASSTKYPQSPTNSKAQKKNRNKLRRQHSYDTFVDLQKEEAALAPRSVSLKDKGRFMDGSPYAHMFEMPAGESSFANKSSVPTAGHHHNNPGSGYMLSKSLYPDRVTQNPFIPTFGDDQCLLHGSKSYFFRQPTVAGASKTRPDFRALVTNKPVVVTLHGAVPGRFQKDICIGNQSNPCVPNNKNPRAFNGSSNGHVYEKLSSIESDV
Glutamate receptor 1, sequence (P19490 whole entry, the tested form may be a part): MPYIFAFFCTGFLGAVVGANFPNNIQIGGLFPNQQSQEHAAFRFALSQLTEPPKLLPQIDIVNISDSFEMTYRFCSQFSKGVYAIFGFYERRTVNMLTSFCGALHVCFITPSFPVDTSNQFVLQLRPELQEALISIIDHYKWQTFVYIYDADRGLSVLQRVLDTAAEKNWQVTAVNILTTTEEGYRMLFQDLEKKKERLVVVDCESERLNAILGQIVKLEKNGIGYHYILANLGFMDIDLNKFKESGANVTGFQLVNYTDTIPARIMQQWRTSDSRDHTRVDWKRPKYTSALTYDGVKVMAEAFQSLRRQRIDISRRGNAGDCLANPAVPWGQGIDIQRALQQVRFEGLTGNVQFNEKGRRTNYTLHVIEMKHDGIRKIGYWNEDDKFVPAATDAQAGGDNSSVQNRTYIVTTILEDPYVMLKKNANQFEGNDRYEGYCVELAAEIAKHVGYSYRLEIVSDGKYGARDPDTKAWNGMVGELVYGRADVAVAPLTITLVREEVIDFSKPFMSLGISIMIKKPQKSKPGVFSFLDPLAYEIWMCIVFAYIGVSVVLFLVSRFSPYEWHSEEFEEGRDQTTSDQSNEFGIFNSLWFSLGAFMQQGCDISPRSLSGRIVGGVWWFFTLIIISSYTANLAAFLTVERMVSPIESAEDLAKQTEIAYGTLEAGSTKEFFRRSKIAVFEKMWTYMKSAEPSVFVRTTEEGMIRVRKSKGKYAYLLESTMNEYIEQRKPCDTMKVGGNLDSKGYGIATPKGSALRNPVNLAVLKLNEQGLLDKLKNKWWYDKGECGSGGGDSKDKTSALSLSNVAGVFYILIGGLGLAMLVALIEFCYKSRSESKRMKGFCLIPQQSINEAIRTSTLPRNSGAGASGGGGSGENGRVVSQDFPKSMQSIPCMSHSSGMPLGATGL
Glutamate receptor ionotropic, NMDA 1/2C, sequence (Q00961 whole entry, other chains not shown): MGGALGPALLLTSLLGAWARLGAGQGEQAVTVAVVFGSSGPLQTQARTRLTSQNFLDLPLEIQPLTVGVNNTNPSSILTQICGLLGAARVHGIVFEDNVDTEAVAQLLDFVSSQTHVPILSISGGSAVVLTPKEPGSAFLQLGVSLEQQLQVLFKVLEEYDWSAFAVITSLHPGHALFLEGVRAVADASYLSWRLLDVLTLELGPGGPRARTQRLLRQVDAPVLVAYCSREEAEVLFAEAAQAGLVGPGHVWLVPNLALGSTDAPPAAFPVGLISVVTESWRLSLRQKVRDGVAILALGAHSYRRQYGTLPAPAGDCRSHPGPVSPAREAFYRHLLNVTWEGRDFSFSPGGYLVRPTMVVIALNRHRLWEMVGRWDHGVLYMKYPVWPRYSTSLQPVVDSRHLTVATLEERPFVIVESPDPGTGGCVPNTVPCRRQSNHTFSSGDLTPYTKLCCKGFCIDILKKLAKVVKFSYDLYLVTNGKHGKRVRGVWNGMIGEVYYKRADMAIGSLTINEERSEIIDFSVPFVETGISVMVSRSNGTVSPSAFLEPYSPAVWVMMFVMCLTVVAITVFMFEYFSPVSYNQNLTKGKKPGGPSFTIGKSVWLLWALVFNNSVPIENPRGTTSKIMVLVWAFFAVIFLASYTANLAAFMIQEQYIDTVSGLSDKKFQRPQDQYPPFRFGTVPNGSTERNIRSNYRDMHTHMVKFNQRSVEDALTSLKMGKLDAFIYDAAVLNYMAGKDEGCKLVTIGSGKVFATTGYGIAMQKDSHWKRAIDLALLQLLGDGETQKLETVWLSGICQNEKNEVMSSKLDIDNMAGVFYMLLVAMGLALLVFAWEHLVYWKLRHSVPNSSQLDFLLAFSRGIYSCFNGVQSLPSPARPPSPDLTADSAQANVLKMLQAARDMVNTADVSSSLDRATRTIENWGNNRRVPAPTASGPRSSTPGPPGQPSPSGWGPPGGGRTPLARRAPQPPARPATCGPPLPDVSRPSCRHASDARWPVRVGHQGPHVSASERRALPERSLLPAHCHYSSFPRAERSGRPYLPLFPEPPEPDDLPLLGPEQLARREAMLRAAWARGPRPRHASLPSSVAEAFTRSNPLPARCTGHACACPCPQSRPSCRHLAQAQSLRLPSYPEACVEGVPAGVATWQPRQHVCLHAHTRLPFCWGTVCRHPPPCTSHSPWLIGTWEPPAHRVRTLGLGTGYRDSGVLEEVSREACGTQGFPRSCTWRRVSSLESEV

Broadly, the IC50 is the concentration that inhibits the measured activity by half. In the case of `O=C(O)c1ccc(-n2c(/C=C/c3cccc([N+](=O)[O-])c3)nc3ccc(Cl)cc3c2=O)cc1` [(E)-4-(6-Chloro-2-(3-nitrostyryl)-4-oxoquinazolin-3(4H)-yl)-benzoic Acid], the IC50 worked out at 16 µM in test [1], 7 µM on Glutamate receptor 1, 13 µM in test [2] and 2 µM in test [3].
